Results on 36 compounds are retold here after ChEMBL document CHEMBL4359895, “Discovery and biological evaluation of darolutamide derivatives as inhibitors and down-regulators of wild-type AR and the mutants” (Eur J Med Chem, 2019).

For assay [1], the system named is PC-3. The assay can be described thus: Cytotoxicity against human PC3 assessed as reduction in cell viability incubated for 6 days by CCK-8 assay. In kind it is cell-based. Conditions: PC-3, 144 h. In a few lines: (§1)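 Cell proliferation assay run on LNCaP/AR, VCaP, 22Rv1, PC-3 and L-02 cells, with PC-3 and L-02 serving as AR-independent toxicity controls. IC50 fitted in GraphPad Prism 5 as the mean of at least two experiments, each in duplicate. Deviations under 35%.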
For orientation: Tetrazolium dyes change colour on reduction, which living cells bring about.

Assay [2] concerns VCaP. Briefly: Antiproliferative activity against human VCaP expressing AR assessed as reduction in cell viability incubated for 6 days by CCK-8 assay. Format: functional, cell-based. The following applies: 144 h. The method, boiled down: as §1
Assay [3] deals with LNCaP. Briefly: Antiproliferative activity against human LNCAP expressing AR assessed as reduction in cell viability incubated for 6 days by CCK-8 assay. Format: functional, cell-based. The following applies: 144 h. The method, boiled down: as §1
Assay [4] has as its system CWR22R. The assay can be described thus: Antiproliferative activity against human 22Rv1 expressing AR assessed as reduction in cell viability incubated for 6 days by CCK-8 assay. In kind it is functional, cell-based. The following applies: 22Rv1, 144 h. In a few lines:
as §1

Assay [5] relates to L02. Briefly: Cytotoxicity against human L02 assessed as reduction in cell viability incubated for 6 days by CCK-8 assay. In kind it is cell-based. Conditions: L02, 144 h. In a few lines:
as §1

SMILES strings stand for the structures.

For the compound `COC(=O)/C=C/C(=O)N[C@@H](C)Cn1ccc(-c2ccc(C#N)c(Cl)c2)n1`, the IC50 in assay [1] was over 30 µM; in assay [2], 5.23 µM; in assay [3], 2460 nM.
As for `C[C@@H](Cn1ccc(-c2ccc(C#N)c(Cl)c2)n1)Nc1nccc2ccccc12`, the IC50 in assay [1] was over 30 µM; in assay [4], 3.57 µM; in assay [2], 1.47 µM; in assay [3] it was 2100 nM.
On to `C[C@@H](Cn1ccc(-c2ccc(C#N)c(Cl)c2)n1)Nc1ccc2cnccc2c1`, for which the IC50 in assay [4] amounted to 2.98 µM; in assay [2] it was 2.26 µM; in assay [3], 510 nM.
As for `CC(=O)c1cccc(NC(=O)C(C)Cn2ccc(-c3ccc(C#N)c(Cl)c3)n2)c1` (racemic), the 50% inhibitory concentration (IC50) in assay [1] was over 30 µM; in assay [2], 2.98 µM; in assay [3], 1540 nM.
Regarding `C[C@@H](Cn1ccc(-c2ccc(C#N)c(Cl)c2)n1)Nc1ccnc2ccccc12`, the IC50 amounted to 4.29 µM in assay [4], 2.41 µM in assay [2] and 4810 nM in assay [3].
For the compound `C[C@@H](Cn1ccc(-c2ccc(C#N)c(Cl)c2)n1)Nc1ccc2cccnc2c1`, the IC50 in assay [1] was 11.2 µM; in assay [4] it was 5.82 µM; in assay [2] it was 3.22 µM; in assay [3], 2660 nM.
As for `C[C@@H](Cn1ccc(-c2ccc(C#N)c(Cl)c2)n1)Nc1cccc2cnccc12`, the IC50 in assay [4] was 21.2 µM; in assay [2], over 30 µM; in assay [3], 870 nM.
As for `C[C@@H](Cn1ccc(-c2ccc(C#N)c(Cl)c2)n1)Nc1nccc(Cl)n1`, the IC50 in assay [1] is over 30 µM; in assay [4] it was over 30 µM; in assay [2], over 30 µM; in assay [3], 1400 nM.
As for `C[C@@H](Cn1ccc(-c2ccc(C#N)c(Cl)c2)n1)Nc1cccc2cccnc12`, the IC50 was over 30 µM in assay [4], over 30 µM in assay [2] and 790 nM in assay [3].
`C[C@@H](Cn1ccc(-c2ccc(C#N)c(Cl)c2)n1)Nc1ccc2ncccc2c1`: the IC50 in assay [2] was over 30 µM; in assay [3], 13000 nM.
For `C[C@@H](Cn1ccc(-c2cc(F)c(C#N)c(Cl)c2)n1)NC(=O)Nc1cc(C(C)(C)C)[nH]n1`, the IC50 in assay [1] was over 30 µM; in assay [5], 15 µM; in assay [2], 5.12 µM; in assay [3], 1630 nM.
In the case of `C[C@@H](Cn1ccc(-c2ccc(C#N)c(Cl)c2)n1)Nc1ccc2ccccc2c1`, the IC50 in assay [4] came out at 4.61 µM; in assay [5], 26.8 µM; in assay [2], 4.61 µM; in assay [3], 7700 nM.
Consider `C[C@@H](Cn1ccc(-c2ccc(C#N)c(Cl)c2)n1)Nc1ccc2ccccc2n1`, for which the IC50 is over 30 µM in assay [1], 7.95 µM in assay [4], 0.87 µM in assay [2] and 2300 nM in assay [3].
As to `C[C@@H](Cn1ccc(-c2ccc(C#N)c(Cl)c2)n1)Nc1ccccn1`, the IC50 in assay [4] was over 30 µM; in assay [3] it was 1110 nM.
For `C[C@@H](Cn1ccc(-c2ccc(C#N)c(Cl)c2)n1)Nc1cccc2ccncc12`, the 50% inhibitory concentration (IC50) in assay [1] is 5.13 µM; in assay [4], 4.72 µM; in assay [2], 4.02 µM; in assay [3], 3090 nM.
In the case of `C[C@@H](Cn1ccc(-c2ccc(C#N)c(Cl)c2)n1)Nc1ccncc1`, the IC50 in assay [4] worked out at 11.5 µM; in assay [2], 9.9 µM; in assay [3], 2560 nM.
With `CC(=O)c1ccc(S(=O)(=O)N[C@@H](C)Cn2ccc(-c3ccc(C#N)c(Cl)c3)n2)cc1`, the IC50 in assay [1] is over 30 µM; in assay [2] it was 3.95 µM; in assay [3], 5230 nM.
Consider `C[C@@H](Cn1ccc(-c2ccc(C#N)c(Cl)c2)n1)Nc1cncc2ccccc12`, for which the figures for the IC50 in assay [2] and in assay [3] were 12.4 µM and 2280 nM, respectively.
On to `C[C@H](Cn1ccc(-c2ccc(C#N)c(Cl)c2)n1)Nc1ncnc2ccccc12`, for which the IC50 is 9.71 µM in assay [4], over 30 µM in assay [2] and 970 nM in assay [3].
Take `COc1ccc(C(=O)N[C@@H](C)Cn2ccc(-c3ccc(C#N)c(Cl)c3)n2)cc1`: the IC50 was over 30 µM in assay [1], 1.54 µM in assay [2] and 3410 nM in assay [3].
With `C[C@@H](Cn1ccc(-c2ccc(C#N)c(Cl)c2)n1)Nc1cnc2ccccc2c1`, the IC50 came to 6.04 µM in assay [4], 1.94 µM in assay [2] and 1870 nM in assay [3].
Regarding `C[C@H](Cn1ccc(-c2ccc(C#N)c(Cl)c2)n1)Nc1ncnc2nc[nH]c12`, the IC50 in assay [1] is 1.56 µM; in assay [4], 10.6 µM; in assay [2], 2 µM; in assay [3], 850 nM.
As for `CC(=O)c1ccc(C(=O)N[C@@H](C)Cn2ccc(-c3ccc(C#N)c(Cl)c3)n2)cc1`, the IC50 was over 30 µM in assay [1], 15.3 µM in assay [5], 1.4 µM in assay [2] and 3600 nM in assay [3].
As to `C[C@@H](Cn1ccc(-c2ccc(C#N)c(Cl)c2)n1)NS(=O)(=O)c1cccnc1`, the IC50 was over 30 µM in assay [1], 2.45 µM in assay [2] and 6140 nM in assay [3].
Consider `CC(=O)c1cc(C(=O)N[C@@H](C)Cn2ccc(-c3cc(F)c(C#N)c(Cl)c3)n2)n[nH]1`, for which the IC50 is over 30 µM in assay [1], over 30 µM in assay [4], 27.7 µM in assay [5] and 1100 nM in assay [3].
With `C[C@@H](Cn1ccc(-c2ccc(C#N)c(Cl)c2)n1)NC(=O)c1cc[nH]n1`, the half-inhibitory concentration (IC50) in assay [1] is 18.7 µM; in assay [4] it was over 30 µM; in assay [5], over 30 µM; in assay [3], 1000 nM.
As to `C[C@@H](Cn1ccc(-c2ccc(C#N)c(Cl)c2)n1)NC(=O)C1CC(=O)C1`, the IC50 in assay [1] was over 30 µM; in assay [2], 22.5 µM; in assay [3], 3040 nM.
On to `CC(Cn1ccc(-c2ccc(C#N)c(Cl)c2)n1)C(=O)Nc1cc[nH]n1` (racemic), for which the half-maximal inhibitory concentration (IC50) in assay [1] was over 30 µM; in assay [2] it was over 30 µM; in assay [3], over 30000 nM.
Consider `C[C@@H](Cn1ccc(-c2ccc(C#N)c(Cl)c2)n1)Nc1cccc2ccccc12`, for which the IC50 in assay [4] was over 30 µM; in assay [2] it was 28.1 µM; in assay [3], 870 nM.
As to `C[C@@H](Cn1ccc(-c2ccc(C#N)c(Cl)c2)n1)NC(=O)c1ccccc1`, the IC50 was over 30 µM in assay [1] and 1830 nM in assay [3].
For the compound `C[C@@H](Cn1ccc(-c2ccc(C#N)c(Cl)c2)n1)NS(=O)(=O)c1cn(C)cn1`, the half-maximal inhibitory concentration (IC50) in assay [1] is over 30 µM; in assay [2], 13.6 µM; in assay [3], over 30000 nM.
With `CC(O)c1cc(C(=O)N[C@H](C)Cn2ccc(-c3ccc(C#N)c(Cl)c3)n2)n[nH]1` (stereo not given in full), the results for the IC50 in assay [1], in assay [4] and in assay [3] were over 30 µM, over 30 µM and 1650 nM, respectively.
On to `C[C@@H](Cn1ccc(-c2ccc(C#N)c(Cl)c2)n1)Nc1ccc2c(ccn2C)c1`, for which the results for the IC50 in assay [4], in assay [2] and in assay [3] were 12 µM, 2.13 µM and 490 nM, respectively.
For the compound `CC(=O)c1cc(C(=O)N[C@@H](C)Cn2ccc(-c3ccc(C#N)c(Cl)c3)n2)n[nH]1`, the figures for the IC50 in assay [1], in assay [4] and in assay [3] were over 30 µM, over 30 µM and 1130 nM, respectively.
Consider `C[C@@H](Cn1ccc(-c2ccc(C#N)c(Cl)c2)n1)NC(=O)c1ccccc1F`, for which the IC50 in assay [1] was over 30 µM; in assay [2], 2.19 µM; in assay [3] it was 1810 nM.
Turning to `C[C@@H](Cn1ccc(-c2ccc(C#N)c(Cl)c2)n1)Nc1cc2ccccc2cn1`, the IC50 in assay [4] amounted to 12 µM; in assay [2], 1.58 µM; in assay [3], 1910 nM.

Broadly, the IC50 is the concentration at which inhibition is half-maximal.
